The list is not random: actives were taken first. Their share in the collection is about 4.8%.
CSC inhib: cancer stem cell inhibition; cancer stem cell-like cells viability, luminescence; inhibition, % at 7.5 µM; actives 1.1% (n = 300,000); in the data active = inhibition above about 75%; inconclusive = no clear call, values can overlap the other calls; tested in HMLE shEcad cells
Beta cell apopt: beta cell apoptosis inhibition; INS-1E cytokine-induced death, ATP luminescence, 48 h; percent of positive-control rescue, neutral wells zero; protection from apoptosis, % (no concentration beside the values); actives 0.8% (n = 300,000); AID 435005;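 active = Every replicate reaches about 75%, or at least half do and their mean reaches it too, limit read from the data; inconclusive = At least half of replicates reach the limit but their mean does not; inactive = Under half of replicates reach the limit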;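 also: higher means more ATP so stronger rescue from cytokine killing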
Mdm2-MdmX inh: disrupts the human Mdm2-MdmX interaction; actives 3% (n = 330,000); inhibition, % at 8 µM; SaOS-2 split-luciferase Mdm2/MdmX complementation, luminescence; AID 485346; O15151+Q00987;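 active = inhibition of at least 50% at 8 µM in the primary screen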
Target sequence (O15151 whole entry, looked up): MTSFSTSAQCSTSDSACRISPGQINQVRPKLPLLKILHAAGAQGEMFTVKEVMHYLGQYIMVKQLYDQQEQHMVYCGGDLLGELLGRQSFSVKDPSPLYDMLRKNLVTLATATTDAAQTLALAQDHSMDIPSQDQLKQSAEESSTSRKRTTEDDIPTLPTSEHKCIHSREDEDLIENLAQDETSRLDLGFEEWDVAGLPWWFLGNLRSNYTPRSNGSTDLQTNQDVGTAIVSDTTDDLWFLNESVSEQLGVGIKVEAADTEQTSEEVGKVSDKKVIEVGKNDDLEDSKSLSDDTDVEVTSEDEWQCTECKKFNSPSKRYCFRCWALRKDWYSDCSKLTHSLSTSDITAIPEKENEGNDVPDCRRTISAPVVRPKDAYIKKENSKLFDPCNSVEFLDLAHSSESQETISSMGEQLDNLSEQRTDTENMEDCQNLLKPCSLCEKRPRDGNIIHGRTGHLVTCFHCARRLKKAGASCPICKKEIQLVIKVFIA
Target sequence (Q00987 whole entry, looked up): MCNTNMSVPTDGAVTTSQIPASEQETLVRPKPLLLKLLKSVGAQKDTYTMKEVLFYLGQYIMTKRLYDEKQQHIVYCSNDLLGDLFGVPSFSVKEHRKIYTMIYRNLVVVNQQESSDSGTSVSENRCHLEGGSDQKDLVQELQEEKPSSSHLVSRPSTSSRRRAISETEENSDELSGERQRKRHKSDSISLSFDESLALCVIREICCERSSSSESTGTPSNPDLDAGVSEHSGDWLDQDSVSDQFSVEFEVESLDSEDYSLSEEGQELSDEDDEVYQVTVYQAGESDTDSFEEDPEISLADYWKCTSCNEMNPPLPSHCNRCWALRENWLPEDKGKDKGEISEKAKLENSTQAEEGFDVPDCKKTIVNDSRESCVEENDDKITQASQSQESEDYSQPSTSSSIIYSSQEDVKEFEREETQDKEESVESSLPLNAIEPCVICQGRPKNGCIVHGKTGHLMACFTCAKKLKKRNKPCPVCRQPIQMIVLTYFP
UPR XBP1 act: activators of adaptive arm of unfolded protein response (XBP1); CHO-XBP1 luciferase reporter, IRE1-XBP1 UPR activation, luminescence; percent of tunicamycin response, DMSO as zero; activation, % at 20 µM; AID 463104; actives 0.33% (n = 330,000);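 active = versus positive control, 20 µM dose yields 30% or more activation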
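Material: CHO-XBP1 cells stably carrying IRE1-XBP1-driven luciferase reporter | Medium: F12 with 10% serum | Compound dosing: 20 µM single concentration, DMSO 1% | Incubation: Overnight seeding at 37 °C, 6 h compound treatment at 37 °C | Detection: Steady-Glo luminescence read | Read-out basis: % activation of reporter signal versus tunicamycin and DMSO controls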
SKKanGAS inh: blocks kanamycin growth of S. pyogenes SKKanGAS strain; actives 1.3% (n = 300,000); AID 1662; inhibition, % at 7.5 µM; BacTiter-Glo, 6 h;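 active = mean replicate score, as percent of positive control median, at least 50; inconclusive = mean below 50 but one replicate at or above 50; inactive = mean and every replicate below 50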;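 also: strain carries kanamycin resistance gene driven by streptokinase promoter and grows in 40 µg/ml kanamycin; loss of luminescence reflects streptokinase promoter inhibition or plain growth inhibition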
UPR CHOP act: apoptotic UPR (CHOP) activation; CHO-CHOP luciferase reporter, luminescence; percent of tunicamycin response over DMSO baseline; activation, % at 10 µM; actives 0.34% (n = 330,000);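 active = at 10 µM dose, activation of 40% or more, normalized to positive control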
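Test system: CHO CHOP reporter cells. Input: 500 CHO-CHOP cells per well. Medium: F12 with 10% FBS. Technique: luciferase luminescence. Measure: percent activation relative to tunicamycin control. Dosing: 10 µM compound, 0.5% DMSO. Timing: 16-18 h cell attachment, then 6 h compound exposure, 37 °C.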
Mdm2 MdmX conf: human Mdm2/MdmX binding inhibition, confirmed; shares compounds with Mdm2-MdmX inh; luminescent assay; inhibition, % at 8 µM; actives 55% (n = 10,000); AID 489028; in the data active = inhibition above about 40%
FLuc counter: full-length luciferase inhibition in Mdm2/MdmX counter-screen; shares compounds with Mdm2-MdmX inh; actives 77% (n = 6,200); SaOS-2 full-length luciferase counterscreen, luminescence; AID 504607; inhibition, % at 8 µM;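 active = mean inhibition at 8 µM reaching about 37%, which flags the compound as non-specific, limit read from the data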;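 also: p53-null SaOS-2 cells with luciferase driven by a doxycycline-inducible promoter; compound on cells about two nights before reading with doxycycline added after day one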
Each line names hits and unclear results; the compound was inactive in the other large screens (follow-up assays come after a bar, where shown).

CC(C)(C)[C@H](N)C(=O)N[C@H]1CCC2C3CC=C4C[C@@H](O)CC[C@]4(C)C3CC[C@@]21C (stereo partly specified)	CSC inhib 103.9, Mdm2-MdmX inh 100.2 (no result: SKKanGAS inh) | Mdm2 MdmX conf 100.2 | FLuc counter 51.5
Cc1nc(Nc2ccc(Cl)c(Cl)c2)sc1C(=O)Nc1ccccc1	CSC inhib 88.0, Beta cell apopt 86.4, Mdm2-MdmX inh 52.1, SKKanGAS inh 91.0 | Mdm2 MdmX conf inactive
CCN(CC)S(=O)(=O)c1cccc(C(=O)N/N=C(\C)c2ccc(O)cc2O)c1	Mdm2-MdmX inh 73 (no result: CSC inhib, Beta cell apopt) | Mdm2 MdmX conf 57 | FLuc counter 106
Cc1nnsc1C(=O)N/N=C/c1ccccc1	none
CCOC(=O)N1CCN(C(=O)CNC(=O)c2ccc(Br)cc2)CC1	none
CCCCCCCCCC(=O)NNC(=O)c1c(O)c2ccccc2n(CC)c1=O	none
CC(C)C(NC(=O)Nc1ccccc1)C(=O)Nc1cccc(S(=O)(=O)N(C)C)c1 (stereo unspecified)	none
Cc1ccccc1NC(=O)c1cc(C(=O)c2cc(Cl)ccc2O)cn(-c2ccccc2C)c1=O	Mdm2-MdmX inh 78 | Mdm2 MdmX conf 71 | FLuc counter 50
CC(C)n1c(O)c(/C=C2\C=NN=C2c2ccccc2)sc1=S	Mdm2-MdmX inh 61 | Mdm2 MdmX conf 43 | FLuc counter 48
CCN=c1scc(-c2ccccc2)n1/N=C/c1ccccn1	Mdm2-MdmX inh 85 | Mdm2 MdmX conf 66 | FLuc counter 127
CCC(CC)C1C(C#N)=C(N)Oc2n[nH]c(-c3ccccc3)c21 (stereo unspecified)	none
NC(=O)COc1ccc2oc(=O)cc(-c3cc4ccccc4o3)c2c1	none
COc1cc(-c2nc(-c3ccccc3)c(-c3cccs3)[nH]2)cc(OC)c1OC	CSC inhib 78.0, Mdm2-MdmX inh 76.0 | Mdm2 MdmX conf 40.0 | FLuc counter 100.2
CCOc1ccc(C(=O)/C=C/Nc2ccc(S(=O)(=O)N=C(N)N)cc2)cc1	Mdm2-MdmX inh 74 | Mdm2 MdmX conf inactive
Cc1ccc(OCC(=O)NCCCNC(=O)c2ccco2)cc1	none
COc1cc(C(=O)NCC(c2cccs2)N2CCOCC2)cc(OC)c1OC (stereo unspecified)	none (no result: Beta cell apopt)
Cc1cc(N2C(=O)C(O)=C(C(=O)c3cc4ccccc4o3)C2c2ccc(Cl)cc2)no1 (stereo unspecified)	none
Cc1cccc(N2CCN(C(=O)c3ccc(S(=O)(=O)N(C)c4ccccc4)cc3)CC2)c1C	Mdm2-MdmX inh 67 (no result: SKKanGAS inh) | Mdm2 MdmX conf 59 | FLuc counter 61
C=CC[C@H](CC(=O)N(CCO)Cc1ccccc1)C(=O)NC[C@H](OC(=O)[C@@H](CC=C)Cc1ccc(F)cc1)c1ccccc1	Mdm2-MdmX inh 70.7 (no result: SKKanGAS inh) | Mdm2 MdmX conf inactive
N#C/C(=N\Nc1cccc([N+](=O)[O-])c1)C(=O)c1ccc(Br)cc1	CSC inhib 102, Beta cell apopt 104, Mdm2-MdmX inh 97 | Mdm2 MdmX conf 89 | FLuc counter inactive
O=C(NC(=S)NNC(=O)c1ccccc1O)c1ccc([N+](=O)[O-])cc1	none
Oc1ccccc1-c1cc(-c2ccccc2)n[nH]1	none (no result: CSC inhib, SKKanGAS inh)
CC1=NN(c2nc3ccccc3[nH]2)C(=O)C1Cc1ccccc1 (stereo unspecified)	CSC inhib 100, Beta cell apopt 99, Mdm2-MdmX inh 85, SKKanGAS inh 89 | Mdm2 MdmX conf 81 | FLuc counter 36
COc1ccc(/C=C(\C#N)C(=O)N2CCOCC2)cc1Br	none
Cc1ccc(NC2=C/C(=N/S(=O)(=O)c3cccs3)c3ccccc3C2=O)cc1	CSC inhib active, Beta cell apopt 103, Mdm2-MdmX inh 53, SKKanGAS inh 89 | Mdm2 MdmX conf 61 | FLuc counter inactive
CCn1c(SCC(=O)NC2CCCC2)nnc1C(C)NC(=O)c1ccccc1Br (stereo unspecified)	none (no result: CSC inhib)
O=C(CN(Cc1cccs1)C(=O)CSc1nnc(COc2ccccc2)o1)NC1CCCCC1	none
O=C(COC(=O)c1cc(S(=O)(=O)N2CCOCC2)ccc1O)NCc1ccc2c(c1)OCO2	none (no result: CSC inhib, Beta cell apopt, SKKanGAS inh)
O=C(Nc1nnc(-c2cccs2)o1)c1cccc(Oc2ccccc2)c1	Mdm2-MdmX inh 55 (no result: SKKanGAS inh) | Mdm2 MdmX conf inactive
O=C(c1cc(COc2cccc(C(F)(F)F)c2)on1)N1CCC(c2ccccc2)CC1	none
O=C(NCCCc1ccccc1)c1c(O)nc2sccn2c1=O	Mdm2-MdmX inh 75.3 (no result: Beta cell apopt) | Mdm2 MdmX conf 56.8 | FLuc counter 51.9
Cc1onc(-c2c(Cl)cccc2Cl)c1C(=O)NN1CCCCCC1	none (no result: Beta cell apopt)
O=C(Nc1ccccn1)c1c(O)c2cccc3c2n(c1=O)CCC3	none
CCOc1ccc(NC(=O)CSc2nnnn2C2CCCC2)cc1	none
N=c1c(C(=O)NCc2ccc(F)cc2)cc2c(=O)n3ccccc3nc2n1CCCN1CCOCC1	Mdm2-MdmX inh 53 (no result: SKKanGAS inh) | Mdm2 MdmX conf inactive
CC1CC(C)CN(S(=O)(=O)c2cccc(C(=O)N3CCN(c4ccc(F)cc4)CC3)c2)C1 (stereo unspecified)	none (no result: CSC inhib, SKKanGAS inh)
CCC/C(C#CCCN1C(=O)c2ccccc2C1=O)=C1/c2ccccc2C(=O)N1c1ccccc1	none (no result: SKKanGAS inh)
COC(CN(C(=O)CCl)C(C(=O)NC1CCCCC1)c1ccccc1C)OC (stereo unspecified)	Mdm2-MdmX inh 82.9 | Mdm2 MdmX conf 61.6 | FLuc counter 43.8
CCCn1c(CC)nc([N+](=O)[O-])c1Sc1ccc(C)cc1	Mdm2-MdmX inh 64 | Mdm2 MdmX conf inactive
CCCOC(=O)c1ccc(Oc2c(-c3ccc(OCC)cc3O)n[nH]c2C)cc1	CSC inhib 137, Mdm2-MdmX inh 71, SKKanGAS inh 62 | Mdm2 MdmX conf inactive
CCN(CC)S(=O)(=O)c1ccc(N2CCOCC2)c(NC(=O)c2[nH]c(C)c(C(C)=O)c2C)c1	Mdm2-MdmX inh 83 (no result: SKKanGAS inh) | Mdm2 MdmX conf 41 | FLuc counter 68
Cc1cccc(C)c1Oc1nc(-c2ccccc2)ncc1S(=O)(=O)c1ccccc1	Mdm2-MdmX inh 51.9, SKKanGAS inh 51.5 | Mdm2 MdmX conf inactive
O=c1[nH]c(/C=C/c2ccc(Br)cc2)nc2c1cnn2-c1ccccc1	Mdm2-MdmX inh 83 (no result: CSC inhib) | Mdm2 MdmX conf inactive
Cc1cc(/C=C(\C#N)C(=O)N2CCOCC2)c(C)n1C1CCCC1	Mdm2-MdmX inh 64 | Mdm2 MdmX conf 68 | FLuc counter 158
Clc1ccc(NCc2cccnc2)c(Cl)c1	none
CCOC(=O)c1c(-c2ccccc2)oc2ccc(O)c(CN3CCN(C)CC3)c12	Mdm2-MdmX inh 50.8 | Mdm2 MdmX conf 45.5 | FLuc counter 59.2
CC(C)c1nnc(NC(=O)C2CCN(C(=O)Nc3ccc(Cl)cc3)CC2)s1	none
Cc1ccccc1NS(=O)(=O)c1ccc(C(=O)NCC(c2ccco2)N2CCCCC2)cc1 (stereo unspecified)	none
COc1cc(C(=O)N2CCN(c3ccc(C)cc3C)CC2)cc(OC)c1OC	Mdm2-MdmX inh 58 | Mdm2 MdmX conf 47 | FLuc counter 44
NS(=O)(=O)c1ccc2nc(NC(=O)c3ccc4c(c3)OCCO4)sc2c1	Mdm2-MdmX inh 76 | Mdm2 MdmX conf inactive
COc1ccc(CCn2c(C)cc(C(=O)CSc3nnnn3-c3ccccc3)c2C)cc1	none
COc1ccc(CC(=O)Nc2cccc(-c3nnc(-c4ccc(C)cc4)o3)c2)cc1OC	Mdm2-MdmX inh 72 | Mdm2 MdmX conf 75 | FLuc counter 67
Cc1cc(F)ccc1S(=O)(=O)Nc1ccccc1C(=O)Nc1ccccc1-c1nc2ccccc2[nH]1	CSC inhib 79, Beta cell apopt 116, Mdm2-MdmX inh 96, SKKanGAS inh 58 | Mdm2 MdmX conf 92 | FLuc counter 51
